Laboratory results published in ChEMBL document CHEMBL1121923, “N2- and C-7 substituted actinomycin D analogues: synthesis, DNA-binding affinity, and biochemical and biological properties. Structure-activity relationship” (J Med Chem, 1981).
Converted amounts (≈) assume the structure as drawn. *1 amine or outer side, *2 acyl side, *3 side chain or, on linkers, in order; H or OH if unused. Where a SMILES comes first, the peptide text is derived from it. Bridges are numbered along the chain shown (N, C = ends). Roman numbers before positions name the chains, in order. [ ]: non-standard residue; d: D form. Actinocin(9to1) = Cc1c2oc3c(C)ccc(C(=O)[*:1])c3nc-2c(C(=O)[*:2])c(N)c1=O; NMeV = CN[C@H](C(=O)O)C(C)C; Sar = CNCC(=O)O

Key:
[1] = tested on: Calf thymus DNA; experiment: Apparent binding constant calf thymus DNA-drug complex; type: nucleic-acid assay; details: Bos taurus
In short: (§1)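 Calf thymus DNA; spectral titration; binding isotherms in 0.01 M phosphate buffer, pH 7.0, 20 °C; Kapp (per base pair) and Bapp (drug binding sites per base pair) taken from Scatchard plot.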

[2] = tested on: Calf thymus DNA; experiment: Apparent number of binding sites per base pairs in DNA; type: nucleic-acid assay; details: Bos taurus; in short: as §1
[3] = tested on: CCRF-CEM; experiment: In vitro antitumor activity against human lymphoblastic leukemia cells.; type: functional; details: read-out: ID50 (the source's name)
In short: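 Human lymphoblastic leukemia CCRF-CEM cells grown in suspension culture; growth inhibition in vitro; ID50 (ng/mL) reported as the 50% inhibitory dose.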

[4] = tested on: P388; experiment: Concentration required for 50% inhibition of incorporation of labeled thymidine by p388 cells for synthesis of DNA (in vitro); type: functional; details: Mus musculus, read-out: ED50 (the source's name)
[5] = tested on: P388; experiment: Percent of increased life span of P388 cells implanted CDF1 male mice; type: functional, Mus musculus
In short: (§2)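 CDF1 male mice, groups of seven, given 10^6 P388 cells ip on day 0; drug ip in 5% DMSO–saline on days 1, 5 and 9; controls received vehicle; range of doses tested, optimal nontoxic dose listed; median survival time; %ILS = (treated − control)/control × 100; average of two or more experiments.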

[6] = tested on: P388; experiment: Concentration required for 50% inhibition of incorporation of labeled uridine by P388 cells for the synthesis of RNA (in vitro); type: functional; details: Mus musculus, read-out: ED50 (the source's name)
[7] = tested on: P388; experiment: Optimal dose for antitumor activity was measured in P388 cells of CDF1 male mice in vivo; type: functional, Mus musculus; in short: as §2
[8] = tested on: P388; experiment: Median survival time of the P388 cells implanted CDF1 male mice in vivo; type: functional, Mus musculus; in short: as §2
[9] = organism: Bos taurus; experiment: Thermal denaturation (deltaTm) of compound against calf thymus DNA was measured; type: ADME; details: cattle, in vitro
In short: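 Calf thymus DNA (MW 100 000–500 000) in 0.01 M phosphate, 5 × 10^-3 M EDTA, pH 7.0; drug 7 × 10^-4 M, DNA nucleotide 7 × 10^-3 M; 259 nm absorbance read at 0.25–1.0 °C steps; Tm taken at 50% hyperchromicity; ΔTm = complex Tm minus DNA Tm.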

SMILES | K app [1] | Bapp [2] | IC50 [3] | EC50 [4] | ILS [5] | EC50 [6] | Optimal dose [7] | MST [8] | Delta Tm [9]
CCCOc1cc(C(=O)N[C@@H]2C(=O)N[C@H](C(C)C)C(=O)N3CCC[C@@H]3C(=O)N(C)CC(=O)N(C)[C@@H](C(C)C)C(=O)O[C@@H]2C)c2nc3c(C(=O)N[C@H]4C(=O)N[C@@H](C(C)C)C(=O)N5CCC[C@H]5C(=O)N(C)CC(=O)N(C)[C@H](C(C)C)C(=O)O[C@H]4C)c(N)c(=O)c(C)c-3oc2c1C | 2.1e+06 M⁻¹ | 0.078 | – | – | – | – | – | – | –
Cc1c2oc3c(C)c(O)c(N)c(C(=O)N[C@H]4C(=O)N[C@@H](C(C)C)C(=O)N5CCC[C@H]5C(=O)N(C)CC(=O)N(C)[C@H](C(C)C)C(=O)O[C@H]4C)c3nc-2c(C(=O)N[C@@H]2C(=O)N[C@H](C(C)C)C(=O)N3CCC[C@@H]3C(=O)N(C)CC(=O)N(C)[C@@H](C(C)C)C(=O)O[C@@H]2C)c/c1=N/Cc1ccccc1 | 5.8e+06 M⁻¹ | 0.049 | – | – | – | – | – | – | –
Cc1c2oc3c(C)c(O)c(N)c(C(=O)N[C@H]4C(=O)N[C@@H](C(C)C)C(=O)N5CCC[C@H]5C(=O)N(C)CC(=O)N(C)[C@H](C(C)C)C(=O)O[C@H]4C)c3nc-2c(C(=O)N[C@@H]2C(=O)N[C@H](C(C)C)C(=O)N3CCC[C@@H]3C(=O)N(C)CC(=O)N(C)[C@@H](C(C)C)C(=O)O[C@@H]2C)c/c1=N/Cc1cccc(Oc2ccccc2)c1 | 8.8e+06 M⁻¹ | 0.055 | – | – | – | – | – | – | –
Cc1c2oc3c(C)c(O)c(N)c(C(=O)N[C@@H]4C(=O)N[C@H](C(C)C)C(=O)N5CCC[C@H]5C(=O)N(C)CC(=O)N(C)[C@@H](C(C)C)C(=O)O[C@H]4C)c3nc-2c(C(=O)N[C@@H]2C(=O)N[C@H](C(C)C)C(=O)N3CCC[C@H]3C(=O)N(C)CC(=O)N(C)[C@@H](C(C)C)C(=O)O[C@H]2C)cc1=N | 2.3e+07 M⁻¹ | 0.121 | – | – | – | – | – | – | –
Cc1c2oc3c(C)ccc(C(=O)N[C@@H]4C(=O)N[C@H](C(C)C)C(=O)N5CCC[C@H]5C(=O)N(C)CC(=O)N(C)[C@@H](C(C)C)C(=O)O[C@@H]4C)c3nc-2c(C(=O)N[C@@H]2C(=O)N[C@H](C(C)C)C(=O)N3CCC[C@H]3C(=O)N(C)CC(=O)N(C)[C@@H](C(C)C)C(=O)O[C@@H]2C)c(NCCCN)c1=O | – | – | 0.3 µg/mL (≈ 0.229 µM) | 430 nM | 172% | 118 nM | 1.2 mg/kg | 30 days | –
Cc1c2oc3c(C)c(O)c(N)c(C(=O)N[C@@H]4C(=O)N[C@H](C(C)C)C(=O)N5CCC[C@H]5C(=O)N(C)CC(=O)N(C)[C@@H](C(C)C)C(=O)O[C@@H]4C)c3nc-2c(C(=O)N[C@@H]2C(=O)N[C@H](C(C)C)C(=O)N3CCC[C@H]3C(=O)N(C)CC(=O)N(C)[C@@H](C(C)C)C(=O)O[C@@H]2C)cc1=O | – | – | 0.95 µg/mL (≈ 0.747 µM) | 5080 nM | 129% | 3220 nM | 1.2 mg/kg | 24 days | –
Cc1c2oc3c(C)c(O)c(N)c(C(=O)N[C@H]4C(=O)N[C@@H](C(C)C)C(=O)N5CCC[C@H]5C(=O)N(C)CC(=O)N(C)[C@H](C(C)C)C(=O)O[C@H]4C)c3nc-2c(C(=O)N[C@@H]2C(=O)N[C@H](C(C)C)C(=O)N3CCC[C@@H]3C(=O)N(C)CC(=O)N(C)[C@@H](C(C)C)C(=O)O[C@@H]2C)cc1=O | 3.2e+07 M⁻¹ | 0.1 | – | – | – | – | – | – | –
Cc1c2oc3c(C)c(O)c(N)c(C(=O)N[C@H]4C(=O)N[C@@H](C(C)C)C(=O)N5CCC[C@H]5C(=O)N(C)CC(=O)N(C)[C@H](C(C)C)C(=O)O[C@H]4C)c3nc-2c(C(=O)N[C@@H]2C(=O)N[C@H](C(C)C)C(=O)N3CCC[C@@H]3C(=O)N(C)CC(=O)N(C)[C@@H](C(C)C)C(=O)O[C@@H]2C)c/c1=N/Cc1ccc[nH]1 | 9.2e+07 M⁻¹ | 0.055 | – | – | – | – | – | – | –
COc1cc(C(=O)N[C@@H]2C(=O)N[C@H](C(C)C)C(=O)N3CCC[C@@H]3C(=O)N(C)CC(=O)N(C)[C@@H](C(C)C)C(=O)O[C@@H]2C)c2nc3c(C(=O)N[C@H]4C(=O)N[C@@H](C(C)C)C(=O)N5CCC[C@H]5C(=O)N(C)CC(=O)N(C)[C@H](C(C)C)C(=O)O[C@H]4C)c(N)c(=O)c(C)c-3oc2c1C | 7.7e+06 M⁻¹ | 0.11 | – | – | – | – | – | – | –
Cc1c2oc3c(C)c(O)c(N)c(C(=O)N[C@H]4C(=O)N[C@@H](C(C)C)C(=O)N5CCC[C@H]5C(=O)N(C)CC(=O)N(C)[C@H](C(C)C)C(=O)O[C@H]4C)c3nc-2c(C(=O)N[C@@H]2C(=O)N[C@H](C(C)C)C(=O)N3CCC[C@@H]3C(=O)N(C)CC(=O)N(C)[C@@H](C(C)C)C(=O)O[C@@H]2C)c/c1=N/Cc1ccc(Cl)c(Cl)c1 | 2.6e+07 M⁻¹ | 0.058 | – | – | – | – | – | – | –
CCCCOc1cc(C(=O)N[C@@H]2C(=O)N[C@H](C(C)C)C(=O)N3CCC[C@@H]3C(=O)N(C)CC(=O)N(C)[C@@H](C(C)C)C(=O)O[C@@H]2C)c2nc3c(C(=O)N[C@H]4C(=O)N[C@@H](C(C)C)C(=O)N5CCC[C@H]5C(=O)N(C)CC(=O)N(C)[C@H](C(C)C)C(=O)O[C@H]4C)c(N)c(=O)c(C)c-3oc2c1C | 1.1e+06 M⁻¹ | – | – | – | – | – | – | – | –
Cc1c2oc3c(C)ccc(C(=O)N[C@@H]4C(=O)N[C@H](C(C)C)C(=O)N5CCC[C@H]5C(=O)N(C)CC(=O)N(C)[C@@H](C(C)C)C(=O)O[C@@H]4C)c3nc-2c(C(=O)N[C@@H]2C(=O)N[C@H](C(C)C)C(=O)N3CCC[C@H]3C(=O)N(C)CC(=O)N(C)[C@@H](C(C)C)C(=O)O[C@@H]2C)c(N)c1=O [DACTINOMYCIN] (I: T[dV]P[Sar][NMeV] / II: T[dV]P[Sar][NMeV]; ester I:1-I:C, II:1-II:C; linker I:N-II:N via Actinocin(9to1)) | 2.3e+07 M⁻¹ | 0.108 | 0.06 µg/mL (≈ 0.0478 µM) | 996 nM | 129% | 46 nM | 0.125 mg/kg | 24 days | 7.1
CCOc1cc(C(=O)N[C@@H]2C(=O)N[C@H](C(C)C)C(=O)N3CCC[C@@H]3C(=O)N(C)CC(=O)N(C)[C@@H](C(C)C)C(=O)O[C@@H]2C)c2nc3c(C(=O)N[C@H]4C(=O)N[C@@H](C(C)C)C(=O)N5CCC[C@H]5C(=O)N(C)CC(=O)N(C)[C@H](C(C)C)C(=O)O[C@H]4C)c(N)c(=O)c(C)c-3oc2c1C | 6.9e+06 M⁻¹ | 0.097 | – | – | – | – | – | – | –
Cc1c2oc3c(C)c(O)c(N)c(C(=O)N[C@H]4C(=O)N[C@@H](C(C)C)C(=O)N5CCC[C@H]5C(=O)N(C)CC(=O)N(C)[C@H](C(C)C)C(=O)O[C@H]4C)c3nc-2c(C(=O)N[C@@H]2C(=O)N[C@H](C(C)C)C(=O)N3CCC[C@@H]3C(=O)N(C)CC(=O)N(C)[C@@H](C(C)C)C(=O)O[C@@H]2C)c/c1=N/Cc1ccco1 | 3.8e+06 M⁻¹ | 0.055 | – | – | – | – | – | – | –
CCCNc1c(C(=O)N[C@@H]2C(=O)N[C@H](C(C)C)C(=O)N3CCC[C@H]3C(=O)N(C)CC(=O)N(C)[C@@H](C(C)C)C(=O)O[C@@H]2C)c2nc3c(C(=O)N[C@@H]4C(=O)N[C@H](C(C)C)C(=O)N5CCC[C@H]5C(=O)N(C)CC(=O)N(C)[C@@H](C(C)C)C(=O)O[C@@H]4C)ccc(C)c3oc-2c(C)c1=O | – | – | 0.45 µg/mL (≈ 0.347 µM) | > 5500 nM | 55% | 1820 nM | 1.2 mg/kg | 17 days | –
CCCOc1cc(C(=O)N[C@@H]2C(=O)N[C@H](C(C)C)C(=O)N3CCC[C@H]3C(=O)N(C)CC(=O)N(C)[C@@H](C(C)C)C(=O)O[C@@H]2C)c2nc3c(C(=O)N[C@@H]4C(=O)N[C@H](C(C)C)C(=O)N5CCC[C@H]5C(=O)N(C)CC(=O)N(C)[C@@H](C(C)C)C(=O)O[C@@H]4C)c(N)c(=O)c(C)c-3oc2c1C | – | – | 0.31 µg/mL (≈ 0.236 µM) | 1980 nM | 52% | 230 nM | 0.75 mg/kg | 16 days | –
CCOc1cc(C(=O)N[C@@H]2C(=O)N[C@H](C(C)C)C(=O)N3CCC[C@H]3C(=O)N(C)CC(=O)N(C)[C@@H](C(C)C)C(=O)O[C@@H]2C)c2nc3c(C(=O)N[C@@H]4C(=O)N[C@H](C(C)C)C(=O)N5CCC[C@H]5C(=O)N(C)CC(=O)N(C)[C@@H](C(C)C)C(=O)O[C@@H]4C)c(N)c(=O)c(C)c-3oc2c1C | – | – | 0.17 µg/mL (≈ 0.131 µM) | 1630 nM | 91% | 151 nM | 0.45 mg/kg | 20 days | –
